This is an account of results in ChEMBL document CHEMBL4316610, “Synthesis and Biological Studies of (+)-Liquiditerpenoic Acid A (Abietopinoic Acid) and Representative Analogues: SAR Studies” (J Nat Prod, 2019).

Molecules are shown by their SMILES. Activity calls are given as the source filed them. The calls are words filed in the database; no cut-off is given here.

Data set [1] relates to Leishmania amazonensis. The data set can be described thus: Antileishmanial activity against Leishmania amazonensis MHOM/Br/79/Mari promastigotes after 48 hrs by resazurin dye-based fluorometric analysis. Type of data set: functional, organism-based. As to conditions: Leishmania amazonensis, MHOM/Br/79/Mari, 48 h; read-out: IC50. Summed up:
(§1)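 The IC50 is taken as the compound concentration giving a 50% reduction in parasites, reported with SD.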
(The colour change of resazurin is a common sign of viable cells or microbes.)

Data set [2] is described as follows: Selectivity index, ratio of CC50 for mouse J774 cells to IC50 for Leishmania donovani MHOM/IN/80/DD8 promastigotes. The format is toxicity. The settings on record: read-out: Ratio CC50/IC50.
A short description of data set [3]: Cytotoxicity against mouse J774 cells assessed as reduction in cell viability after 48 hrs by resazurin dye-based fluorometric analysis. Summed up: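 The CC50 is taken as the concentration giving a 50% reduction in cell viability of treated cultures compared with untreated cells.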
For data set [4], the system named is NALM-6. The experiment in a line: Antiproliferative activity against human NALM6 cells after 72 hrs by CellTiter-Glo luminescent cell viability assay. The format is functional, cell-based. As to conditions: NALM-6, 72 h. On the technique in general: Cellular ATP, detected with luciferase, serves as a proxy for viable cell number.
The subject of data set [5] is Leishmania donovani. The experiment in a line: Antileishmanial activity against Leishmania donovani MHOM/IN/80/DD8 promastigotes after 48 hrs by resazurin dye-based fluorometric analysis. Type of data set: functional, organism-based. The settings on record: Leishmania donovani, MHOM/IN/80/DD8, 48 h. The procedure, abridged: as §1
The subject of data set [6] is NALM-6. The data set can be described thus: Cell cycle arrest in human NALM6 cells assessed as accumulation at G2/M phase at 10 uM after 24 hrs by propidium iodide staining-based flow cytometric analysis. Type of data set: functional. The procedure, abridged: (§2)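 Phosphatidylserine exposure read by Annexin V-FITC/propidium iodide flow cytometry; DNA content by PI staining for cell-cycle distribution.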

Data set [7] in a line: Selectivity index, ratio of CC50 for mouse J774 cells to IC50 for Leishmania infantum MCAN/ES/96/BCN150 promastigotes. The format is toxicity. As to conditions: read-out: Ratio CC50/IC50.
Data set [8] concerns NALM-6. The experiment in a line: Cell cycle arrest in human NALM6 cells assessed as accumulation at G0/G1 phase at 10 uM after 24 hrs by propidium iodide staining-based flow cytometric analysis. Type of data set: functional. Summed up:
as §2

The target of data set [9] is T1, GABA-A receptor; alpha-1/beta-2/gamma-2 (Homo sapiens) (UniProt P14867+P47870+P18507). The experiment in a line: Modulation of recombinant wild type GABAA receptor alpha1beta2gamma2S (unknown origin) expressed in Xenopus laevis oocytes assessed as increase in GABA-evoked chloride current at 100 uM at -70 mV holding potential by two-microelectrode voltage clamp assay relative to control. The format is cell-based. Summed up:
(§3)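 Two-microelectrode voltage clamp at -70 mV on Xenopus laevis oocytes expressing α1β2γ2S GABA-A receptors. GABA EC5 (4-5 μM), set individually for each oocyte, applied for 20 s alone, then co-applied with compound at 10 or 100 μM. Potentiation of GABA-evoked current is reported. Dehydroabietic acid served as positive control. Mean ± SEM from at least three oocytes and two oocyte batches.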

Data set [10] can be described thus: Antiproliferative activity against mouse leukemia cells overexpressing BCR/ABL after 72 hrs by CellTiter-Glo luminescent cell viability assay. Type of data set: functional, cell-based.
The target in data set [11] is T1, GABA-A receptor; alpha-1/beta-2/gamma-2 (Homo sapiens). The experiment in a line: Modulation of recombinant wild type GABAA receptor alpha1beta2gamma2S (unknown origin) expressed in Xenopus laevis oocytes assessed as increase in GABA-evoked chloride current at 10 uM at -70 mV holding potential by two-microelectrode voltage clamp assay relative to control. The format is cell-based. The procedure, abridged: as §3

Data set [12] concerns UoC-B1. The experiment in a line: Antiproliferative activity against human UOCB1 cells after 72 hrs by CellTiter-Glo luminescent cell viability assay. Type of data set: functional, cell-based. As to conditions: UoC-B1, 72 h.
Data set [13] relates to BJ. The data set can be described thus: Antiproliferative activity against human BJ cells after 72 hrs by CellTiter-Glo luminescent cell viability assay. The format is ADME, cell-based.
In data set [14] the test system is NALM-6. The data set can be described thus: Induction of apoptosis in human NALM6 cells after 24 hrs by Annexin V-FITC/propidium iodide staining-based flow cytometric analysis. Type of data set: functional, cell-based. Summed up:
as §2
(A flow cytometer gives signals particle by particle.)

For data set [15], the system named is Leishmania guyanensis. The experiment in a line: Antileishmanial activity against Leishmania guyanensis 141/93 promastigotes after 48 hrs by resazurin dye-based fluorometric analysis. The format is functional, organism-based. The settings on record: Leishmania guyanensis, 141/93, 48 h; read-out: IC50. Summed up:
as §1

Data set [16] can be described thus: Selectivity index, ratio of CC50 for mouse J774 cells to IC50 for Leishmania amazonensis MHOM/Br/79/Mari promastigotes. As to conditions: read-out: Ratio CC50/IC50. Type of data set: toxicity.
In data set [17] the test system is Leishmania guyanensis. The data set can be described thus: Potency index, ratio of miltefosine IC50 to compound IC50 for Leishmania guyanensis 141/93 promastigotes after 48 hrs by resazurin dye-based fluorometric analysis. The format is functional.
For data set [18], the system named is KOPN-8. The data set can be described thus: Antiproliferative activity against human KOPN8 cells after 72 hrs by CellTiter-Glo luminescent cell viability assay. The format is functional, cell-based. As to conditions: KOPN-8, 72 h.
The subject of data set [19] is SUP-B15. The data set can be described thus: Antiproliferative activity against human SUP-B15 cells after 72 hrs by CellTiter-Glo luminescent cell viability assay. Type of data set: functional, cell-based. The settings on record: SUP-B15, 72 h.
The subject of data set [20] is Leishmania infantum. The experiment in a line: Antileishmanial activity against Leishmania infantum MCAN/ES/96/BCN150 promastigotes after 48 hrs by resazurin dye-based fluorometric analysis. The format is functional, organism-based. As to conditions: Leishmania infantum, MCAN/ES/96/BCN150, 48 h; read-out: IC50. The procedure, abridged:
as §1

The test system of data set [21] is KOPN-8. The experiment in a line: Induction of apoptosis in human KOPN8 cells assessed as late apoptotic cells at 20 uM after 32 hrs by Annexin V-FITC/propidium iodide staining-based flow cytometric analysis relative to control. The format is functional.
Data set [22] can be described thus: Selectivity index, ratio of CC50 for mouse J774 cells to IC50 for Leishmania guyanensis 141/93 promastigotes. Type of data set: toxicity. The settings on record: read-out: Ratio CC50/IC50.

Usually CC50 stands for the concentration giving 50% cytotoxicity. What is called EC50 is the concentration at which the effect is half-maximal.

With `COC(=O)[C@]1(C)CCC[C@]2(C)c3cc(OC(C)=O)c(C(C)C)cc3C(=O)C[C@@H]12`, the IC50 in data set [1] was 0.65 µM; in data set [5] (read-out: IC50), 4.4 µM; in [5] (read-out: log(1/IC50) (converted)) it was 4.38 µM; in data set [15], 1.3 µM; in data set [20], 0.7 µM. In addition, the selectivity ratio was 4.1 in data set [2], 25.4 in data set [7], 27.4 in data set [16] and 13.6 in data set [22]. The half-maximal cytotoxic concentration (CC50) at 48 h in [3] stood at 17.8 µM. The EC50 in [4] is 10.7 µM; in data set [10] it was 12.2 µM; in data set [12], above 40 µM; in [13] it was “Non-Toxic”; in data set [18], 18.5 µM; in data set [19], 21.7 µM. Also, the result in [6] and in data set [8] was Active. Moreover, the Activity is 46.7% in data set [9], -1% in [11], “Dose-dependent effect” in data set [14] and above 85% in [21]. For the same compound, the “Ratio IC50” value in data set [17] came to 13.
